Molecular target: Human immunodeficiency virus type 1 reverse transcriptase (Human immunodeficiency virus 1) (UniProt Q72547)
Test: Inhibition of HIV1 RT after 1 hr by ELISA relative to control
Parameters: concentration or dose not given beside the values
Conditions: concentration not given here
In short: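 RT inhibitors, diluted in lysis buffer, were mixed with reaction mixture and incubated 1 h at 37 °C. Samples were then transferred to microplate modules for 1 h at 37 °C and washed. Anti-DIG-POD (200 mU/ml) was added for 1 h at 37 °C, then washed again. ABTS substrate was developed at 15–25 °C for 10–30 min, and absorbance was read at 405 nm.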

Row | SMILES | inhibition
1 | Cc1ccc2c(c1)/C(=N/n1cnnc1)C(=O)N2CN1CCOCC1 | 84.1%
2 | Cc1ccc2c(c1)/C(=N/n1cnnc1)C(=O)N2CN(C)C | 69.1%

Results, then the compound that gave them:

Row | inhibition | SMILES
3 | 90.9% | Cc1ccc2c(c1)/C(=N/n1cnnc1)C(=O)N2CN1CCNCC1
4 | 89% | Cc1ccc2c(c1)/C(=N/n1cnnc1)C(=O)N2CN1CCCCC1
5 | 0% | CNc1ccc(CN2C(=O)/C(=N\n3cnnc3)c3cc(C)ccc32)cc1
